In paper PMC10240386 (Cell chemical biology, 2023):

What was measured:
Dd2β6^A117D = assay: Parasite growth inhibition assay, erythrocytic stage; format: cell-based, Plasmodium falciparum
human c-20S β5c = human c-20S β5c (Homo sapiens, UniProt P20618+P28074); assay: Proteasome IC50 determination, human c-20S β5c; format: biochemical
In short: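 Human c-20S (0.2 nM) assayed in 20 mM HEPES, 0.5 mM EDTA, 0.1 mg/mL BSA, pH 7.5, with 0.02% SDS and 25 µM suc-LLVY-AMC. Pf20S (1 nM) assayed in 50 mM Tris, 5 mM MgCl2, 1 mM DTT, pH 7.4, with 12 nM PA28α, 0.5 µM WLW-VS and 25 µM suc-LLVY-AMC. Test compound given as a 3-fold series, 100–0.0017 µM final. AMC read at 360/460 nm for 1–2 h; linear velocities fitted to a dose-response equation. Run in duplicate or triplicate.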

Pf20Sβ6^A117D = assay: Blocking of MV151 labeling in parasite lysate; format: binding, Plasmodium falciparum; conditions: 1 h preincubation of Dd2β6^A117D lysate
In short: (§1)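 Dd2 wild-type or mutant parasite pellets lysed on ice for 1 h in 50 mM Tris-HCl, 5 mM MgCl2, 1 mM DTT, pH 7.4, then centrifuged; protein quantified by BCA. 5–10 µg of lysate protein preincubated with test compound for 1 h at 37°C. MV151 added at 2 µM final for a further 1 h at 37°C, protected from light. Run on 12% Bis-Tris SDS-PAGE and scanned at Cy3/TAMRA (λex 532, λem 560 nm).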

HepG2 cells = assay: HepG2 cell viability assay; format: cell-based; conditions: Homo sapiens, HepG2, 72 h, read-out: HepG2
[1] = tested on: intracellular Pf20S β5 with the β5^A49S mutation; assay: Intraparasitic hybrid activation and proteasome inhibition assay; format: cell-based, Plasmodium falciparum; conditions: ATZ4 700 nM, Dd2β5^A49S parasites, compared with WT
In short: (§2)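 Dd2 wild-type and mutant lines grown synchronized to 5–8% parasitemia. Early-trophozoite infected erythrocytes pulsed 6 h with test compound (700 or 800 nM) or DMSO, then washed four times in complete medium. Parasites released with saponin, washed in cold PBS and lysed in 20 mM Tris-HCl, 5 mM MgCl2, 1 mM DTT, pH 7.4. Equal lysate amounts labeled with 2 µM MV151 for 1 h at 37°C, separated by SDS-PAGE and scanned on the TAMRA channel.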

P. berghei ANKA lux = assay: In vivo efficacy in mice infected with P. berghei ANKA lux; parameters: species or system Swiss Webster mice
Dd2β5^A49S = assay: Parasite growth inhibition assay, erythrocytic stage; format: cell-based, Plasmodium falciparum
Pf20Sβ5^A49S = assay: Blocking of MV151 labeling in parasite lysate; format: binding, Plasmodium falciparum; conditions: 1 h preincubation of Dd2β5^A49S lysate
In short: as §1

Pf Dd2^WT = assay: Parasite growth inhibition assay, erythrocytic stage; format: cell-based, Plasmodium falciparum
[2] = tested on: intracellular Pf20S β5 with the β6^A117D mutation; assay: Intraparasitic hybrid activation and proteasome inhibition assay; format: cell-based, Plasmodium falciparum; conditions: ATZ4 700 nM, Dd2β6^A117D parasites, compared with WT
In short: as §2

[3] = tested on: Pf20S β5 in lysate of Dd2^WT; assay: Blocking of MV151 labeling in parasite lysate; format: binding, Plasmodium falciparum; conditions: 1 h preincubation of Dd2^WT lysate
In short: as §1

Pf20S β5 = Pf20S β5 (Plasmodium falciparum, UniProt A0A5K1K7U1+Q8IJT1); assay: biochemical; format: biochemical
Dd2β6^A117DK13^R539T = assay: Parasite growth inhibition, dual resistant strain; format: cell-based, Plasmodium falciparum
human i-20S β5i = human i-20S β5i (Homo sapiens, UniProt P20618+P28062); assay: Proteasome IC50 determination, human i-20S β5i; format: biochemical
In short: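 Human i-20S (0.4 nM) assayed in 20 mM HEPES, 0.5 mM EDTA, 0.1 mg/mL BSA, pH 7.5, with 0.02% SDS and 15 µM Ac-ANW-AMC. Pf20S (1 nM) assayed in 50 mM Tris, 5 mM MgCl2, 1 mM DTT, pH 7.4, with 12 nM PA28α, 0.5 µM WLW-VS and 25 µM suc-LLVY-AMC. Test compound given as a 3-fold series, 100–0.0017 µM final. AMC read at 360/460 nm for 1–2 h; velocities fitted to a dose-response equation. Run in duplicate or triplicate.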

[4] = tested on: DHA-resistant clones DR1, DR2, DR4 derived from Dd2; assay: Standard 72-h in vitro assay on DHA-resistant clones; format: cell-based, Plasmodium falciparum; conditions: standard 72-h assay
[5] = tested on: P. berghei G2025^R551T (K13^R551T); assay: Modified Peters' 4-day suppressive test for recrudescence, ART-resistant strain; format: in vivo, Swiss Webster mice; conditions: ART 50 mg/kg, ATZ4 100 mg/kg i.p. day 0 to day 2

C[C@H]1[C@@H](CC(=O)NCCCC(=O)N[C@@H](CC(=O)NC(C)(C)C)C(=O)NCCNC(=O)c2cc(-c3ccccc3F)ccc2F)O[C@@H]2O[C@@]3(C)CC[C@H]4[C@H](C)CC[C@@H]1[C@@]24OO3 [ATZ4, (S)-N4-(tert-butyl)-N1-(2-(2′,4-difluoro-[1,1′-biphenyl]-3-carboxamido)ethyl)-2-(4-(2-((3R,5aS,6R,8aS,9R,10R,12R,12aR)-3,6,9-trimethyldecahydro-12H-3,12-epoxy[1,2]dioxepino[4,3-i]isochromen-10-yl)acetamido)butanamido)succinamide]
fold improvement over PI01 against Dd2β6^A117D (Dd2β6^A117D): ≥ 5 fold
fold more resistant / reduced potency, Dd2β6^A117D versus parental Dd2 (Dd2β6^A117D; EC50 ratio): ≤ 2.9 fold
EC50 (Dd2β6^A117D; Plasmodium falciparum, 72 h, read-out: EC50 Dd2β6^A117D): 6.7 ± 2.2 nM
IC50 (human c-20S β5c): 890 ± 140 nM
blocking of MV151 labeling of β5 (Pf20Sβ6^A117D): prevented PI01 and ATZ4 from inhibiting
EC50 (HepG2 cells): 9.4 µM
inhibition of Pf20S β5 labeling by MV151 after 6 h pulse and washing [1]: similarly effective
effect on parasite load (P. berghei ANKA lux; 10 mg/kg i.p. once daily day 3 to day 6, luminescence on day 7): no detectable effect
decrease in parasite load (P. berghei ANKA lux; 25 mg/kg i.p. once daily day 3 to day 6, luminescence on day 7): 1.2 log10
decrease in parasite load (P. berghei ANKA lux; 50 mg/kg i.p. once daily day 3 to day 6, luminescence on day 7, to below the limit of detection): > 3 log10
fold improvement over PI01 against Dd2β5^A49S (Dd2β5^A49S): > 100 fold
fold more resistant / reduced potency, Dd2β5^A49S versus parental Dd2 (Dd2β5^A49S; EC50 ratio): ≤ 3.6 fold
EC50 (Dd2β5^A49S; Plasmodium falciparum, 72 h, read-out: EC50 Dd2β5^A49S): 5.9 ± 1.9 nM
blocking of MV151 labeling of β5 (Pf20Sβ5^A49S): prevented PI01 and ATZ4 from inhibiting
times more potent than ART1 against Dd2 (Pf Dd2^WT; EC50 ratio): 10 times
EC50 (Pf Dd2^WT; Plasmodium falciparum, DD2, Erythrocyte, 72 h, read-out: EC50 Pf Dd2^WT): 4.3 ± 1.3 nM
inhibition of Pf20S β5 labeling by MV151 after 6 h pulse and washing [2]: similarly effective
blocking of MV151 labeling of β5 [3]: dose dependently blocked labeling of β5
IC50 (Pf20S β5): 4.3 ± 0.9 nM
activity against Pf20S (Pf20S β5; Pf20S β5): potency comparable with that of PI01
potency across Dd2, Dd2β6^A117D, Dd2K13^R539T and Dd2β6^A117DK13^R539T (Dd2β6^A117DK13^R539T): equipotent
IC50 (human i-20S β5i): 200 ± 57 nM
susceptibility of DHA-resistant clones compared with WT Dd2 [4]: equally susceptible
mice with positive blood smear on day 6 [5]: 0%
mice with positive blood smear on day 8 [5]: 0%
mice with positive blood smear on day 10 [5]: 60%
